Laboratory results from paper PMC2857138 (The Journal of Biological Chemistry, 2010).

Experiments:
Format in all cases: biochemical
IP3R3 = IP3R3 (Rattus norvegicus, UniProt Q63269); assay: Ca2+ release from stores of permeabilized DT40 cells
IP3R2 [1] = target: IP3R2 (Mus musculus, UniProt Q9Z329); assay: Ca2+ release from stores of permeabilized DT40 cells
Method in brief: (§1)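 DT40 cells lacking all endogenous IP3R genes were stably transfected with the IP3R construct and selected with G418 (2 mg/ml). Intracellular stores were loaded with Mag-fluo-4, and cells were permeabilized with saponin (10 μg/ml) at 20 °C in cytosol-like medium (free Ca²⁺ 220 nM, pH 7.0). After MgATP (1.5 mM) loading reached steady state, IP3 was added with thapsigargin (1 μM). Release was expressed as a fraction of ionomycin (1 μM) release.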

IP3R2 [2] = target: IP3R2 (Mus musculus, UniProt Q9Z329, G1969A/G1971A/G1974A); assay: Ca2+ release from stores of permeabilized DT40-ΔATPB cells
Method in brief: as §1

IP3R2 (Mus musculus, UniProt Q9Z329, G1969A/G1971A/G1974A), sequence (Q9Z329 whole entry G1969A/G1971A/G1974A): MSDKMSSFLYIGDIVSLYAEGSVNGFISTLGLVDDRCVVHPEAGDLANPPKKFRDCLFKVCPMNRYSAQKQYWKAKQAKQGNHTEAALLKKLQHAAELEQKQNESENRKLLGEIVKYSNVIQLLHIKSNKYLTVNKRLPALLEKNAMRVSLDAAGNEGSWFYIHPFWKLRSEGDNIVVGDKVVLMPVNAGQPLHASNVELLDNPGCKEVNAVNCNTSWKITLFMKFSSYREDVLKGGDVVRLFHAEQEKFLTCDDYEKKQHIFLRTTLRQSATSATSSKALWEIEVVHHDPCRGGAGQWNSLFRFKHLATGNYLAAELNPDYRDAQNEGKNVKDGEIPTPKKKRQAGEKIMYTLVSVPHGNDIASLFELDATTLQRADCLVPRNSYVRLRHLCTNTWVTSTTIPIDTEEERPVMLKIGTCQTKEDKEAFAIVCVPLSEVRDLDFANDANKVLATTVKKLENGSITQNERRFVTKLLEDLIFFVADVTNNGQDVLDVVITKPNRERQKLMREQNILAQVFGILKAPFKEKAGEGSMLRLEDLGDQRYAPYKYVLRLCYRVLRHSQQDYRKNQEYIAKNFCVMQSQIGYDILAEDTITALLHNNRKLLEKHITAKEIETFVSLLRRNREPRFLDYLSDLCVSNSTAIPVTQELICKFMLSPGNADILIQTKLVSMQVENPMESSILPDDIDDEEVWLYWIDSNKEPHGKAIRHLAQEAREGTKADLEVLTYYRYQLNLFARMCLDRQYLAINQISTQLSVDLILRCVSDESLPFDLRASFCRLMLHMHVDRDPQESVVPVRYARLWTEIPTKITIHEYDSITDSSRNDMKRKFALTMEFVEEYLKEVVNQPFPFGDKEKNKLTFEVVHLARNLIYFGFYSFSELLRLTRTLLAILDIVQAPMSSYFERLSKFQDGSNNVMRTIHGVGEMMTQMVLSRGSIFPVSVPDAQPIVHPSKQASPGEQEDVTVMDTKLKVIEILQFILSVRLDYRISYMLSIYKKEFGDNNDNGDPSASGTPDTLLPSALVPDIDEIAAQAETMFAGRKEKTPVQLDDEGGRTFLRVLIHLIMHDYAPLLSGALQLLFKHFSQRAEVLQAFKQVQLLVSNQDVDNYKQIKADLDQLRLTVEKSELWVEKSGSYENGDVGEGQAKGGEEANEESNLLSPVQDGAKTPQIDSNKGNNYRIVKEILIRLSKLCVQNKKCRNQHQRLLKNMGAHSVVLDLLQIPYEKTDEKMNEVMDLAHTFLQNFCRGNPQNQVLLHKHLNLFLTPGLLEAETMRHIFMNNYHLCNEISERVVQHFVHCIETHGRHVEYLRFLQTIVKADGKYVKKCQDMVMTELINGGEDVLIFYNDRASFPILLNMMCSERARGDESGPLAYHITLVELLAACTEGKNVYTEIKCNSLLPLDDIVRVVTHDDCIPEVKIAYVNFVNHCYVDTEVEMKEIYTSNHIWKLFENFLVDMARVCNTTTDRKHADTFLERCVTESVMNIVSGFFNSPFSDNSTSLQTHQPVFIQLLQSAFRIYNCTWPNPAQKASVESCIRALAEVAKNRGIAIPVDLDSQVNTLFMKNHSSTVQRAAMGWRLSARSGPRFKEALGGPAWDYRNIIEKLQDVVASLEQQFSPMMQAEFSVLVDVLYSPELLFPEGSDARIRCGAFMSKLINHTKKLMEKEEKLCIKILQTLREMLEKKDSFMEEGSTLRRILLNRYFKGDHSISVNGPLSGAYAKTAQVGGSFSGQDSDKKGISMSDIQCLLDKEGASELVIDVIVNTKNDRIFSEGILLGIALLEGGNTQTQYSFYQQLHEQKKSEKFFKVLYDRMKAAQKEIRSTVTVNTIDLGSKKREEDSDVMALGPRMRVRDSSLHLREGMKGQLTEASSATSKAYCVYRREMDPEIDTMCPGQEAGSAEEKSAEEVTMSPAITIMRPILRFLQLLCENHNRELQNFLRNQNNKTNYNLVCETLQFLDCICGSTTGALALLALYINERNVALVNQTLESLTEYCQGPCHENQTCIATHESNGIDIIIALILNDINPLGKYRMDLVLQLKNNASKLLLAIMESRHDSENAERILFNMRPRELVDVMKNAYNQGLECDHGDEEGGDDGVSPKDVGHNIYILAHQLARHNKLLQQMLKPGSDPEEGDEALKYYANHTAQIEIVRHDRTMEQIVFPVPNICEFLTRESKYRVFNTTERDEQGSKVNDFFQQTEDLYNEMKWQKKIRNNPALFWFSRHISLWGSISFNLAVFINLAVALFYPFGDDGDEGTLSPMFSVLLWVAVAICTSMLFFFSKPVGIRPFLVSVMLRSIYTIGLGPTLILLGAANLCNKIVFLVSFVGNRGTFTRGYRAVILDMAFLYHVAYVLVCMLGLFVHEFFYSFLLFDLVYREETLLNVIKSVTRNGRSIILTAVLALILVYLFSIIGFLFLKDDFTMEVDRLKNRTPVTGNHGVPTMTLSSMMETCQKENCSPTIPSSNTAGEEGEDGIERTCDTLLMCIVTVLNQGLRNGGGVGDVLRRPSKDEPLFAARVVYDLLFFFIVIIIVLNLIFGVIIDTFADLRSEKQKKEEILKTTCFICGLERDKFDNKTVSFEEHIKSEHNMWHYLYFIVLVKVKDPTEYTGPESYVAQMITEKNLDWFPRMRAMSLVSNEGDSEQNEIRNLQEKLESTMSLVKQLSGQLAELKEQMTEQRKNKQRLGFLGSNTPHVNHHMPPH

- EC50 (IP3R3): 255 ± 9 nM
- EC50 (IP3R2 [1]): 74 ± 10 nM
- EC50 (IP3R2 [2]): 246 ± 17 nM
SMILES: O=P(O)(O)O[C@@H]1[C@H](O)[C@H](O)[C@@H](OP(=O)(O)O)[C@H](OP(=O)(O)O)[C@H]1O [IP3]
